Test results reported in ChEMBL document CHEMBL4364327, “Discovery of benzimidazole analogs as a novel interleukin-5 inhibitors” (Eur J Med Chem, 2019).

Tests used:
Type in all cases: cell-based
[1] = biological target: T1, Interleukin-5 receptor subunit alpha (Mus musculus) (UniProt P21183); experiment: Inhibition of IL-5 receptor in mouse pro-B Y16 cells assessed as decrease in mIL-5 dependent cell proliferation at 30 uM after 48 hrs in presence of 3 units/ml mIL-5 by WST-1 assay relative to control
T1 sequence (whole entry): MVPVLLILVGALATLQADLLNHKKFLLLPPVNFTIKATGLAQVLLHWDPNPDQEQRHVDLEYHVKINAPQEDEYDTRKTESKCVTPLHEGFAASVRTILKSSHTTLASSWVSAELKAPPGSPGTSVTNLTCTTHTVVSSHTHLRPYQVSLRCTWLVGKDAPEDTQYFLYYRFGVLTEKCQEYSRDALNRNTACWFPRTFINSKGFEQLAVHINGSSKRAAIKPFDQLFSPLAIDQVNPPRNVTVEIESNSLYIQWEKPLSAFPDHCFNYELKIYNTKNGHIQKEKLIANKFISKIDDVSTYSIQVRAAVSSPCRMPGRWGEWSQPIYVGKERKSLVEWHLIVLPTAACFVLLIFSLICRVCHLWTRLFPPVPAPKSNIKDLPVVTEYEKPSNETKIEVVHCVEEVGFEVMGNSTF
Outline: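 Y16 murine early B-cell line was maintained in RPMI-1640 with 8% FBS and 3 units/mL mIL-5. Cells were washed twice in Hanks', resuspended without IL-5 (viability >95%), and plated at 1 × 10⁴ cells per well. A 3 units/mL mIL-5 solution and sample were added. Control wells received medium in place of sample; blank wells received medium in place of mIL-5. After 48 h at 37 °C, WST-1 was added for 2–4 h and A450 was read.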

[2] = biological target: T1, Interleukin-5 receptor subunit alpha (Mus musculus); experiment: Inhibition of IL-5 receptor in mouse pro-B Y16 cells assessed as decrease in mIL-5 dependent cell proliferation at 50 uM after 48 hrs in presence of 3 units/ml mIL-5 by WST-1 assay relative to control
[3] = Cytotoxicity against human HCC1395BL cells assessed as inhibition of cell viability at 30 uM measured after 48 hrs by MTT assay; details: read-out: INH
Outline: (§1)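 HCC1395 BL or NCI-BL1184 normal B lymphoblasts were cultured in RPMI-1640 or IMDM with 10% FBS at 37 °C and 5% CO₂, with serum but no IL-5. Cells were exposed to compound for 48 h, then to 0.5 mg/mL MTT for a further 3 h. Values are the mean ± SD of three independent measurements.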

[4] = Cytotoxicity against human NCI-BL1184 cells assessed as inhibition of cell viability at 30 uM measured after 48 hrs by MTT assay; details: read-out: INH; outline: as §1

SMILES	inhibition [1] [%]	further results
COc1ccc(CN(CCO)Cc2nc3c(OCC4CCCCC4)cccc3[nH]2)cc1	73.3	
CN(CCO)Cc1nc2c(OCC3CCCCC3)cccc2[nH]1	42	
OCCNCc1nc2c(OCC3CCCCC3)cccc2[nH]1	63.3	
OCC(Cc1ccccc1)NCc1nc2c(OCC3CCCCC3)cccc2[nH]1 (stereo unspecified)	81	
O=c1c(-c2ccc(O[C@@H]3O[C@H](CO)[C@@H](O)[C@H](O)[C@H]3O)cc2)coc2cc(O)cc(O)c12		inhibition [2]: 79.1%
OCCCCCNCc1nc2c(OCC3CCCCC3)cccc2[nH]1	23.7	
CCCN(CCO)Cc1nc2c(OCC3CCCCC3)cccc2[nH]1	63	
OCC(CC1CCCCC1)NCc1nc2c(OCC3CCCCC3)cccc2[nH]1 (stereo unspecified)	94.7	cytotoxicity at 48 h, 30 µM [3]: 12.5%; cytotoxicity at 48 h, 30 µM [4]: 9.8%
OCCN(Cc1nc2c(OCC3CCCCC3)cccc2[nH]1)C1CCCCC1	24	
CCCC(CO)NCc1nc2c(OCC3CCCCC3)cccc2[nH]1 (stereo unspecified)	73.3	
OCCN(Cc1ccccc1)Cc1nc2c(OCC3CCCCC3)cccc2[nH]1	62.3	
OCCN(Cc1ccncc1)Cc1nc2c(OCC3CCCCC3)cccc2[nH]1	43.3	
COc1ccc(NCc2nc3c(OCC4CCCCC4)cccc3[nH]2)cc1	20.3	
c1ccc(CNCc2nc3c(OCC4CCCCC4)cccc3[nH]2)cc1	49.3	
OCCC(NCc1nc2c(OCC3CCCCC3)cccc2[nH]1)c1ccccc1 (stereo unspecified)	64.7	
OCCCCNCc1nc2c(OCC3CCCCC3)cccc2[nH]1	44.3	
CC(C)N(CCO)Cc1nc2c(OCC3CCCCC3)cccc2[nH]1	10	
c1ccc(NCc2nc3c(OCC4CCCCC4)cccc3[nH]2)cc1	25	
CCN(CCO)Cc1nc2c(OCC3CCCCC3)cccc2[nH]1	34.7	
OCCN(Cc1nc2c(OCC3CCCCC3)cccc2[nH]1)CC1CCCCC1	76.7	
OCCCNCc1nc2c(OCC3CCCCC3)cccc2[nH]1	52.7	
OCC(NCc1nc2c(OCC3CCCCC3)cccc2[nH]1)c1ccccc1 (stereo unspecified)	77.7	
OCCN(Cc1ccc(Cl)cc1)Cc1nc2c(OCC3CCCCC3)cccc2[nH]1	96	
COc1ccc(CNCc2nc3c(OCC4CCCCC4)cccc3[nH]2)cc1	43.3	
CCCC1O[C@@H]2C[C@H]3[C@@H]4CCC5=CC(=O)C=C[C@]5(C)[C@H]4[C@@H](O)C[C@]3(C)[C@]2(C(=O)CO)O1 (stereo partly specified)		inhibition [2]: 70.2%
CC(C)(CO)NCc1nc2c(OCC3CCCCC3)cccc2[nH]1	54.7	
CCC(CO)NCc1nc2c(OCC3CCCCC3)cccc2[nH]1 (stereo unspecified)	94.3	cytotoxicity at 48 h, 30 µM [3]: 7.5%; cytotoxicity at 48 h, 30 µM [4]: 10.2%
